Measured values: ChEMBL document CHEMBL1127378, “Influence of lipophilicity on the biological activity of cyclic pseudopeptide NK-2 receptor antagonists” (J Med Chem, 1994)
Where a SMILES comes first, the peptide text is derived from it. [ ]: non-standard residue; d: D form. Cha = N[C@@H](CC1CCCCC1)C(=O)O; βAla = NCCC(=O)O

Legend:
Substance-K receptor [1] = target: T1, Substance-K receptor (Mesocricetus auratus, UniProt P51144); assay: Tested for antagonist activity at NK-2 tachykinin receptors in hamster trachea; format: functional; details: for Kb: read-out: pA2 (converted)
T1 sequence (P51144 whole entry): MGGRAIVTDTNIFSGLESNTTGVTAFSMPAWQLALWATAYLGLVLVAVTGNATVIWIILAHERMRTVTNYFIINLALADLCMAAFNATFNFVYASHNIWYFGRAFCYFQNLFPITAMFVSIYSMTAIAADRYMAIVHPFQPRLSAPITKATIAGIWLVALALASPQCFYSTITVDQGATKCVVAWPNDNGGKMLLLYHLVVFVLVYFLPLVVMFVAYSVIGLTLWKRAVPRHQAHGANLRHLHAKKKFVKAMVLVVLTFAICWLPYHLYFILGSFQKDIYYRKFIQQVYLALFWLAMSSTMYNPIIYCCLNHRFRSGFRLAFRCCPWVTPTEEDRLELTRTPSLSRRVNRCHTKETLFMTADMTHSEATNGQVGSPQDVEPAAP
Summary of the method: (§1)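 Isolated tissues from male New Zealand rabbits (2.5-3 kg) or male Syrian golden hamsters (90-130 g). Endothelium-denuded pulmonary artery strips (rabbit) or tracheal rings (hamster) were used for isometric tension in oxygenated (96% O2/4% CO2) Krebs. Thiorphan, captopril and bestatin were added 15 min before agonist. Cumulative NKA curves were repeated after 15 min antagonist incubation, with one concentration per experiment and at least three concentrations. pA2 came from constrained Schild plots (≥9 experiments).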

Substance-K receptor [2] = target: T2, Substance-K receptor (Oryctolagus cuniculus, UniProt P79218); assay: Antagonist activity at NK-2 tachykinin receptors in rabbit pulmonary artery; format: functional; details: for Kb: read-out: pA2 (converted); summary of the method: as §1
T2 sequence (P79218 whole entry): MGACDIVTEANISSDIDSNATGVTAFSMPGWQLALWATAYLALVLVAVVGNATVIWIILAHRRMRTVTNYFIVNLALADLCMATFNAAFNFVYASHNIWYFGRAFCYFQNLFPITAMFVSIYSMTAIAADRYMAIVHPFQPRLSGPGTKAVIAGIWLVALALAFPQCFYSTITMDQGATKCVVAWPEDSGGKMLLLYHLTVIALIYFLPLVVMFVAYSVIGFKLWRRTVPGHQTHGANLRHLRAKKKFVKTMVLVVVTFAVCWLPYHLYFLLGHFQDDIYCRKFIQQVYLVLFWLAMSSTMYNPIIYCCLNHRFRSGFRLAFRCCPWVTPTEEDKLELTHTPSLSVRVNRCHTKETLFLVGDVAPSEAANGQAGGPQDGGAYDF

Substance-K receptor [3] = target: T2, Substance-K receptor; assay: Tested for antagonist activity at NK-2 tachykinin receptors in rabbit pulmonary artery; details: read-out: pA2 (converted)
[4] = Tested for capacity factors by reversed phase HPLC (C18, solvent system 1)
[5] = target: T3, Substance-K receptor (Oryctolagus cuniculus) (UniProt P79218); details: filed as agonist
T3 sequence (whole entry): T2 sequence (P79218 whole entry)

[6] = target: T3, Substance-K receptor (Oryctolagus cuniculus)

Row | SMILES | Kb (Substance-K receptor [1]) [nM] | Kb (Substance-K receptor [2]) [nM] | k' [4] | other results
1 | CC(C)C[C@@H]1CN[C@@H](CC(C)C)C(=O)N[C@@H](CCC(N)=O)C(=O)N[C@@H](Cc2c[nH]c3ccccc23)C(=O)N[C@@H](Cc2ccccc2)C(=O)NCCC(=O)N1 | 15.8 | 112 | – | –
2 | CC(C)C[C@@H]1CN[C@@H](CC(N)=O)C(=O)N[C@@H](CCC(N)=O)C(=O)N[C@@H](Cc2c[nH]c3ccccc23)C(=O)N[C@@H](Cc2ccccc2)C(=O)NCCC(=O)N1 | 110 | 692 | – | –
3 | CC(C)C[C@@H]1CN[C@@H](CC2CCCCC2)C(=O)N[C@@H](CCC(N)=O)C(=O)N[C@@H](Cc2c[nH]c3ccccc23)C(=O)N[C@@H](Cc2ccccc2)C(=O)NCCC(=O)N1 | 0.871 | – | – | Kb (Substance-K receptor [3]): 38.9 nM
4 | CSCC[C@@H]1NC[C@@H](CC(C)C)NC(=O)CCNC(=O)[C@@H](Cc2ccccc2)NC(=O)[C@H](Cc2c[nH]c3ccccc23)NC(=O)[C@@H](CCC(N)=O)NC1=O | – | – | 9.6 | –
5 | CC(C)C[C@@H]1CN[C@@H](Cc2ccc3ccccc3c2)C(=O)N[C@H](CCC(N)=O)C(=O)N[C@@H](Cc2c[nH]c3ccccc23)C(=O)N[C@H](Cc2ccccc2)C(=O)NCCC(=O)N1 | – | – | 12 | –
6 | CC(C)C[C@@H]1CN[C@@H](CC(C)C)C(=O)N[C@H](CCC(N)=O)C(=O)N[C@@H](Cc2c[nH]c3ccccc23)C(=O)N[C@H](Cc2ccccc2)C(=O)NCCC(=O)N1 | – | – | 9.9 | –
7 | CC(C)C[C@@H]1CN[C@@H](CC2CCCCC2)C(=O)N[C@H](CCC(N)=O)C(=O)N[C@@H](Cc2c[nH]c3ccccc23)C(=O)N[C@H](Cc2ccccc2)C(=O)NCCC(=O)N1 | – | – | 11.6 | –
8 | CC(C)C[C@@H]1CN[C@@H](Cc2ccc3ccccc3c2)C(=O)N[C@@H](CCC(N)=O)C(=O)N[C@@H](Cc2c[nH]c3ccccc23)C(=O)N[C@@H](Cc2ccccc2)C(=O)NCCC(=O)N1 | – | – | – | pA2 (Substance-K receptor [1]): 8.79; pA2 (Substance-K receptor [2]): 7.37
9 | CC(C)C[C@@H]1CN(C)[C@@H](CC2CCCCC2)C(=O)N[C@@H](CCC(N)=O)C(=O)N[C@@H](Cc2c[nH]c3ccccc23)C(=O)N[C@@H](Cc2ccccc2)C(=O)NCCC(=O)N1 | 3.8 | 117 | – | –
10 | CSCC[C@@H]1NC[C@@H](CC(C)C)NC(=O)CCNC(=O)[C@H](Cc2ccccc2)NC(=O)[C@H](Cc2c[nH]c3ccccc23)NC(=O)[C@H](CCC(N)=O)NC1=O | 12.9 | 224 | – | –
11 | CC(C)C[C@@H]1CN(C)[C@@H](CC2CCCCC2)C(=O)N[C@H](CCC(N)=O)C(=O)N[C@@H](Cc2c[nH]c3ccccc23)C(=O)N[C@H](Cc2ccccc2)C(=O)NCCC(=O)N1 | – | – | 13.1 | –
12 | CC(C)C[C@@H]1NC(=O)CCNC(=O)[C@H](Cc2ccccc2)NC(=O)[C@H](Cc2c[nH]c3ccccc23)NC(=O)[C@H](CCC(N)=O)NC(=O)[C@H](CC2CCCCC2)NC1=O (cyclo([Cha]QWF[βAla]L)) | 31.6 | 1450 | – | –

Continued, in another order:

Row | Kb (Substance-K receptor [1]) [nM] | Kb (Substance-K receptor [2]) [nM] | k' [4] | SMILES | other results
13 | 67.6 | 1070 | – | CC(C)C[C@@H]1CN[C@@H](CC(=O)O)C(=O)N[C@@H](CCC(N)=O)C(=O)N[C@@H](Cc2c[nH]c3ccccc23)C(=O)N[C@@H](Cc2ccccc2)C(=O)NCCC(=O)N1 | –
14 | 0.55 | 15.5 | – | CC(C)C[C@@H]1CN[C@@H](CCC(=O)NCc2ccccc2)C(=O)N[C@@H](CCC(N)=O)C(=O)N[C@@H](Cc2c[nH]c3ccccc23)C(=O)N[C@@H](Cc2ccccc2)C(=O)NCCC(=O)N1 | –
15 | – | – | 7.9 | CC(C)C[C@@H]1CN[C@@H](CC(=O)O)C(=O)N[C@H](CCC(N)=O)C(=O)N[C@@H](Cc2c[nH]c3ccccc23)C(=O)N[C@H](Cc2ccccc2)C(=O)NCCC(=O)N1 | –
16 | – | – | 6.8 | CC(C)C[C@@H]1CN[C@@H](CCCCN)C(=O)N[C@H](CCC(N)=O)C(=O)N[C@@H](Cc2c[nH]c3ccccc23)C(=O)N[C@H](Cc2ccccc2)C(=O)NCCC(=O)N1 | pA2 [5]: Agonist; pD2 [6]: 5.96
17 | 6.76 | 129 | – | CC(C)C[C@@H]1CN[C@@H](CCCCNC(=O)OCc2ccccc2)C(=O)N[C@@H](CCC(N)=O)C(=O)N[C@@H](Cc2c[nH]c3ccccc23)C(=O)N[C@@H](Cc2ccccc2)C(=O)NCCC(=O)N1 | –
18 | – | – | 10.5 | CC(C)C[C@@H]1CN[C@@H](Cc2ccccc2)C(=O)N[C@H](CCC(N)=O)C(=O)N[C@@H](Cc2c[nH]c3ccccc23)C(=O)N[C@H](Cc2ccccc2)C(=O)NCCC(=O)N1 | –
19 | – | – | 11.1 | CC(C)C[C@@H]1CN[C@@H](CCC(=O)NCc2ccccc2)C(=O)N[C@H](CCC(N)=O)C(=O)N[C@@H](Cc2c[nH]c3ccccc23)C(=O)N[C@H](Cc2ccccc2)C(=O)NCCC(=O)N1 | –
20 | – | – | 11.9 | CC(C)C[C@@H]1CN[C@@H](CCCCNC(=O)OCc2ccccc2)C(=O)N[C@H](CCC(N)=O)C(=O)N[C@@H](Cc2c[nH]c3ccccc23)C(=O)N[C@H](Cc2ccccc2)C(=O)NCCC(=O)N1 | –
21 | 18.6 | 79.4 | – | CC(C)C[C@@H]1CN[C@@H](Cc2ccccc2)C(=O)N[C@@H](CCC(N)=O)C(=O)N[C@@H](Cc2c[nH]c3ccccc23)C(=O)N[C@@H](Cc2ccccc2)C(=O)NCCC(=O)N1 | –
22 | – | – | 7.7 | CC(C)C[C@@H]1CN[C@@H](CC(N)=O)C(=O)N[C@H](CCC(N)=O)C(=O)N[C@@H](Cc2c[nH]c3ccccc23)C(=O)N[C@H](Cc2ccccc2)C(=O)NCCC(=O)N1 | –
23 | 309 | – | – | CC(C)C[C@@H]1CN[C@@H](CCCCN)C(=O)N[C@@H](CCC(N)=O)C(=O)N[C@@H](Cc2c[nH]c3ccccc23)C(=O)N[C@@H](Cc2ccccc2)C(=O)NCCC(=O)N1 | –
